Calls of active or inactive are those of the source. No cut-off for these calls is given here.
Assays:
[1] = tested on: MCF7; test: Synergistic cytotoxicity against human MCF7 cells assessed as combination index measured after 96 hrs in presence of TPT by MTT assay; assay type: functional
[2] = tested on: MCF7; test: Induction of apoptosis in human MCF7 cells assessed as late apoptotic cells at 4 uM measured after 24 hrs by Annexin V-FITC/propidium iodide staining based flow cytometry (Rvb=0%); assay type: functional
Summary of the method: (§1)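 MCF-7 cells (2×10^5 per dish) exposed to compound at 1, 2 or 4 µM for 24 h. Cells resuspended in binding buffer and stained with Annexin V-FITC plus propidium iodide for 15 min at 25 °C in the dark. Viable, early apoptotic, late apoptotic and necrotic fractions quantified by flow cytometry.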

[3] = molecular target: T1, Tyrosyl-DNA phosphodiesterase 1 (Homo sapiens, UniProt Q9NUW8); test: Induction of TDP1-DNA complex formation in human […] cells at 10 to 100 uM in presence of TPT by ICE assay; assay type: cell-based; details: dose 10-100 µM
Summary of the method: (§2)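 Genomic DNA isolated with DNAzol and ethanol precipitation, then 2 µg slot-blotted onto nitrocellulose in 25 mM NaH2PO4 pH 6.5. Probed with rabbit anti-TDP1 (1:1000) overnight at 4 °C, then HRP secondary, with chemiluminescent read-out.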

[4] = tested on: MCF7; test: Induction of apoptosis in human MCF7 cells assessed as necrotic cells at 4 uM measured after 24 hrs by Annexin V-FITC/propidium iodide staining based flow cytometry (Rvb=0.83%); assay type: functional; summary of the method: as §1
[5] = tested on: DU-145; test: Cytotoxicity against human DU145 cells assessed as cell growth inhibition after 72 hrs by MTT assay; assay type: functional
Summary of the method: (§3)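 Compounds predissolved in DMSO, tested in a five-dose series from 0.01 to 100 µM for 72 h, then read by MTT. Percent viability inhibition is taken against control, and GI50 is fitted by nonlinear regression.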

[6] = molecular target: T1, Tyrosyl-DNA phosphodiesterase 1; test: Induction of TDP1-DNA complex formation in human MCF7 cells at 100 uM by ICE assay; assay type: cell-based; summary of the method: as §2
[7] = tested on: MCF7; test: Induction of apoptosis in human MCF7 cells assessed as viable cells at 4 uM measured after 24 hrs by Annexin V-FITC/propidium iodide staining based flow cytometry (Rvb=99.05%); assay type: functional; details: read-out: Activity; summary of the method: as §1
[8] = tested on: MCF7; test: Induction of DNA damage in human MCF7 cells assessed as decrease in TPT-induced gammaH2AX foci at 2 uM measured after 6 hrs by DAPI staining based immunofluorescence assay; assay type: functional; parameters: scale not given: the % may be the effect or the level left
Summary of the method: (§4)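 Fixed in 4% paraformaldehyde, permeabilized with 0.5% Triton X-100, blocked in 5% goat serum. Stained with γH2AX antibody overnight at 4 °C, then Alexa 488 secondary plus DAPI 2 µg/mL. Foci counted by confocal microscopy, at least three independent repeats.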

[9] = tested on: MCF7; test: Induction of apoptosis in human MCF7 cells assessed as late apoptotic cells at 1 uM measured after 24 hrs by Annexin V-FITC/propidium iodide staining based flow cytometry (Rvb=0%); assay type: functional; summary of the method: as §1
[10] = tested on: MCF7; test: Induction of apoptosis in human MCF7 cells assessed as viable cells at 2 uM measured after 24 hrs by Annexin V-FITC/propidium iodide staining based flow cytometry (Rvb=99.05%); assay type: functional; details: read-out: Activity; summary of the method: as §1
[11] = tested on: MCF7; test: Induction of apoptosis in human MCF7 cells assessed as necrotic cells at 2 uM measured after 24 hrs by Annexin V-FITC/propidium iodide staining based flow cytometry; assay type: functional; summary of the method: as §1
[12] = tested on: MCF7; test: Induction of apoptosis in human MCF7 cells assessed as early apoptotic cells at 2 uM measured after 24 hrs by Annexin V-FITC/propidium iodide staining based flow cytometry (Rvb=0.12%); assay type: functional; summary of the method: as §1
[13] = tested on: MCF7; test: Synergistic cytotoxicity against human MCF7/TDP1 cells assessed as combination index measured after 96 hrs in presence of TPT by MTT assay; assay type: functional
[14] = tested on: MCF7; test: Induction of DNA damage in human MCF7/TDP1 cells assessed as decrease in TPT-induced gammaH2AX foci at 2 uM measured after 6 hrs by DAPI staining based immunofluorescence assay; assay type: functional; parameters: scale not given: the % may be the effect or the level left; summary of the method: as §4
[15] = tested on: MCF7; test: Induction of apoptosis in human MCF7 cells assessed as viable cells at 1 uM measured after 24 hrs by Annexin V-FITC/propidium iodide staining based flow cytometry (Rvb=99.05%); assay type: functional; details: read-out: Activity; summary of the method: as §1
[16] = tested on: MCF7; test: Induction of DNA damage in human MCF7 cells assessed as decrease in TPT-induced gammaH2AX foci at 1 uM measured after 6 hrs by DAPI staining based immunofluorescence assay; assay type: functional; parameters: scale not given: the % may be the effect or the level left; summary of the method: as §4
[17] = tested on: MCF7/TDP1; test: Induction of DNA damage in human MCF7/TDP1 cells assessed as decrease in gammaH2AX foci at 2 uM measured after 6 hrs by DAPI staining based immunofluorescence assay; parameters: scale not given: the % may be the effect or the level left
[18] = molecular target: T1, Tyrosyl-DNA phosphodiesterase 1; test: Induction of TDP1-DNA complex formation in human MCF7 cells at 10 to 100 uM in presence of TPT by ICE assay; assay type: cell-based; details: dose 10-100 µM; summary of the method: as §2
[19] = tested on: MCF7; test: Induction of apoptosis in human MCF7 cells assessed as early apoptotic cells at 1 uM measured after 24 hrs by Annexin V-FITC/propidium iodide staining based flow cytometry (Rvb=0.12%); assay type: functional; summary of the method: as §1
[20] = tested on: MCF7; test: Induction of apoptosis in human MCF7 cells assessed as late apoptotic cells at 2 uM measured after 24 hrs by Annexin V-FITC/propidium iodide staining based flow cytometry (Rvb=0%); assay type: functional; summary of the method: as §1
[21] = tested on: MCF7; test: Cytotoxicity against human MCF-7/TDP1 cells assessed as cell growth inhibition after 72 hrs by MTT assay; assay type: functional
Summary of the method: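 MCF-7/TDP1 is a TDP1-overexpressing line made by transfecting parental MCF-7, grown in RPMI 1640 or DMEM with 10% FBS at 37 °C, 5% CO2. DMSO-dissolved compounds tested at five doses from 0.01 to 100 µM, read by MTT. GI50 (mean ± SD, at least three repeats) fitted by nonlinear regression against control.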

[22] = molecular target: T1, Tyrosyl-DNA phosphodiesterase 1; test: Induction of TDP1-DNA complex formation in human MCF7/TDP1 cells at 10 uM by ICE assay; assay type: cell-based; summary of the method: as §2
[23] = tested on: MCF7; test: Induction of apoptosis in human MCF7 cells assessed as early apoptotic cells at 4 uM measured after 24 hrs by Annexin V-FITC/propidium iodide staining based flow cytometry(Rvb=0.12%); assay type: functional; summary of the method: as §1
[24] = molecular target: T2, DNA topoisomerase 1 (Homo sapiens) (UniProt P11387); test: Inhibition of recombinant TOP1 (unknown origin) at 1 uM using 3'-[32P]-labeled 117 bp DNA oligonucleotides as substrate incubated for 20 mins by PAGE analysis relative to CPT
T2 sequence (whole entry): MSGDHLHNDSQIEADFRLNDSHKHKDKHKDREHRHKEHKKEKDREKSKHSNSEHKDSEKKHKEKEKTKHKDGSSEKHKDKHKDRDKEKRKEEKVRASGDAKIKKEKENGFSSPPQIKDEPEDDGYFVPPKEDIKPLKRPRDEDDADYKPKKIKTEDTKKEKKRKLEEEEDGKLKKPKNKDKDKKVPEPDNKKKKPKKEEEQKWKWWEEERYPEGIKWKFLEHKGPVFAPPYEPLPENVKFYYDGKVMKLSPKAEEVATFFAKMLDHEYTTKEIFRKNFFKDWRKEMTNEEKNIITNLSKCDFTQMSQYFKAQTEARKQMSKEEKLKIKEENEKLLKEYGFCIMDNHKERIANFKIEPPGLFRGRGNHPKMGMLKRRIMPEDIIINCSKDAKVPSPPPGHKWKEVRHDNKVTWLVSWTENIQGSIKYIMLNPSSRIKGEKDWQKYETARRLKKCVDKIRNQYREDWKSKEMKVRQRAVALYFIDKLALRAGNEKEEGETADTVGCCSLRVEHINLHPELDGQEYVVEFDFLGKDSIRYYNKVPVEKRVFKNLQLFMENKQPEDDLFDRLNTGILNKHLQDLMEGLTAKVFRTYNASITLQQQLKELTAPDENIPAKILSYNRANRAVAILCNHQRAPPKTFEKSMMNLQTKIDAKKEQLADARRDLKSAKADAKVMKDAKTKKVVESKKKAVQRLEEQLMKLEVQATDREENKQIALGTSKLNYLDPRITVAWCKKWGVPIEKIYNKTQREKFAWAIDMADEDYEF
Summary of the method: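 3'-[32P]-labeled 117 bp oligonucleotide (~2 nM) with recombinant TOP1 and compound, 25 °C, 20 min. Buffer: 10 mM Tris-HCl pH 7.5, 50 mM KCl, 5 mM MgCl2, 0.1 mM EDTA, BSA. Stopped with 0.5% SDS and run on 20% denaturing PAGE with phosphorimaging.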

[25] = molecular target: T1, Tyrosyl-DNA phosphodiesterase 1; test: Induction of TDP1-DNA complex formation in human MCF7 cells at 10 uM by ICE assay; assay type: cell-based; summary of the method: as §2
[26] = tested on: MCF7; test: Induction of apoptosis in human MCF7 cells assessed as necrotic cells at 1 uM measured after 24 hrs by Annexin V-FITC/propidium iodide staining based flow cytometry (Rvb=0.83%); assay type: functional; summary of the method: as §1
[27] = tested on: MCF7; test: Induction of DNA damage in human MCF7/TDP1 cells assessed as decrease in TPT-induced gammaH2AX foci at 1 uM measured after 6 hrs by DAPI staining based immunofluorescence assay; assay type: functional; parameters: scale not given: the % may be the effect or the level left; summary of the method: as §4
[28] = tested on: MCF7; test: Induction of DNA damage in human MCF7/TDP1 cells assessed as increase in gammaH2AX foci at 1 uM measured after 6 hrs by DAPI staining based immunofluorescence assay; assay type: functional; summary of the method: as §4
[29] = tested on: MCF7; test: Cytotoxicity against human MCF-7 cells assessed as cell growth inhibition after 72 hrs by MTT assay; assay type: functional; summary of the method: as §3
[30] = tested on: HCT-116; test: Cytotoxicity against human HCT-116 cells assessed as cell growth inhibition after 72 hrs by MTT assay; assay type: functional
Summary of the method: (§5)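 Cells kept in RPMI 1640 or DMEM with 10% FBS at 37 °C, 5% CO2. Compounds predissolved in DMSO, tested in a five-dose series from 0.01 to 100 µM for 72 h, then read by MTT. Percent viability inhibition is taken against control, and GI50 is fitted by nonlinear regression.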

[31] = tested on: A549; test: Cytotoxicity against human A549 cells assessed as cell growth inhibition after 72 hrs by MTT assay; assay type: functional; summary of the method: as §5
[32] = tested on: MCF7; test: Induction of DNA damage in human MCF7/TDP1 cells assessed as increase in gammaH2AX foci measured after 6 hrs by DAPI staining based immunofluorescence assay; assay type: functional; summary of the method: as §4
[33] = tested on: MCF7; test: Synergistic cytotoxicity against human MCF7 cells at 50 nM after 96 hrs by MTT assay; assay type: functional
[34] = tested on: MCF7; test: Synergistic cytotoxicity against human MCF7/TDP1 cells at 100 nM after 96 hrs in presence of 12-(2-(Dimethylamino)ethyl)-1,2-dihydroxy-[1,3]dioxolo[4',5':4,5]benzo[1,2-c]phenanthridine-13(12H)-one by MTT assay; assay type: functional
[35] = tested on: MCF7; test: Synergistic cytotoxicity against human MCF7 cells at 50 nM after 96 hrs in presence of 12-(2-(Dimethylamino)ethyl)-1,2-dihydroxy-[1,3]dioxolo[4',5':4,5]benzo[1,2-c]phenanthridine-13(12H)-one by MTT assay; assay type: functional
[36] = tested on: MCF7; test: Synergistic cytotoxicity against human MCF7/TDP1 cells at 100 nM after 96 hrs by MTT assay; assay type: functional
[37] = Resistance index,ratio of GI50 for growth inhibition of human MCF-7/TDP1 cells to GI50 for growth inhibition of human MCF-7 cells; assay type: functional
Summary of the method: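 Resistance index is the MTT GI50 in TDP1-overexpressing MCF-7/TDP1 (transfected MCF-7) divided by the GI50 in parental MCF-7. GI50 values are mean ± SD of at least three experiments.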

T1 sequence (Q9NUW8 whole entry): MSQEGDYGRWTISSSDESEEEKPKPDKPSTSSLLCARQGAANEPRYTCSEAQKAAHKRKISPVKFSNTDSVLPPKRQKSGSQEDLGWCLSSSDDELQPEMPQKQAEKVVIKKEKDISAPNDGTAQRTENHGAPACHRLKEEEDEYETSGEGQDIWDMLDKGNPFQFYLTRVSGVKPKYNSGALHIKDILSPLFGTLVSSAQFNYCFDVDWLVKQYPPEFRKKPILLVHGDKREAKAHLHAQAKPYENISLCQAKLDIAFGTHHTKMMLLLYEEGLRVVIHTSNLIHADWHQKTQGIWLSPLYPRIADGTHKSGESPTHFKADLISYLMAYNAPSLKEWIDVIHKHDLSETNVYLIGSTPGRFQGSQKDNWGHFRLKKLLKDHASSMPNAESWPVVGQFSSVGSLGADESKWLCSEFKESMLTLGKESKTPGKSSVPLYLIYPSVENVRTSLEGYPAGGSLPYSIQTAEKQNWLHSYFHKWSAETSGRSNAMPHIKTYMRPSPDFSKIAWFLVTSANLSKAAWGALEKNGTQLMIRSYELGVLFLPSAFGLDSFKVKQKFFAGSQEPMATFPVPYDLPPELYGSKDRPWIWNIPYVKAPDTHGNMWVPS

CN(C)CCn1c(=O)c2c(O)c(O)ccc2c2ccc3cc4c(cc3c21)OCO4
CI [1]: <0.3
Activity [2]: 48.46%
Activity [3]: Active
Activity [4]: 9.31%
GI50 [5]: 800 nM
Activity [6]: Active
viability at 4 µM [7]: 15.7%
Activity [8]: 18%
Activity [9]: 0.73%
viability at 2 µM [10]: 39.7%
Activity [11]: 14.71%
Activity [12]: 21.31%
CI [13]: <0.3
Activity [14]: 18%
viability at 1 µM [15]: 70.1%
Activity [16]: 14%
Activity [17]: 28%
Activity [18]: Active
Activity [19]: 28.99%
Activity [20]: 24.3%
GI50 [21]: 3980 nM
Activity [22]: Active
Activity [23]: 26.53%
inhibition [24]: 75%
Activity [25]: inactive
Activity [26]: 0.16%
Activity [27]: 14%
Activity [28]: 22%

CC[C@@]1(O)C(=O)OCc2c1cc1n(c2=O)Cc2cc3ccccc3nc2-1 [CAMPTOTHECIN]
GI50 [29]: 350 nM
GI50 [21]: 3210 nM
GI50 [30]: 50 nM
GI50 [31]: 310 nM

CC[C@@]1(O)C(=O)OCc2c1cc1n(c2=O)Cc2cc3c(CN(C)C)c(O)ccc3nc2-1 [TOPOTECAN]
Activity [32]: 34%
Activity [33]: 23%
Activity [34]: 86%
GI50 [21]: 2590 nM
Activity [35]: 87%
Activity [25]: inactive
Activity [36]: 19%
Activity [28]: 34%

COc1cc2c(=O)n(CCN(C)C)c3c4cc5c(cc4ccc3c2cc1OC)OCO5
GI50 [5]: 78 nM
GI50 [29]: 200 nM
GI50 [21]: 7420 nM
GI50 [30]: 140 nM
GI50 [31]: 320 nM
RatioGI50 [37]: 19.9
